S100A4 inh HTS = blocks human S100A4 binding to myosin IIA peptide. P26447. S100A4/TAMRA-MyoIIA peptide fluorescence polarization. inhibition, % at 10.7 µM. 360,000 compounds, 0.14% hits. AID 652163;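 active means mean inhibition of at least 70% across replicates, with every replicate also reaching that level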
Target sequence (P26447 whole entry, looked up): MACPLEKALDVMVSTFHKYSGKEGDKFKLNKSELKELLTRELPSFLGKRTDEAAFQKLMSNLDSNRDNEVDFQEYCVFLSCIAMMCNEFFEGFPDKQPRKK
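Material: human S100A4 monomer with TAMRA-labelled myosin IIA peptide; buffer or medium: HEPES pH 7.2 with CaCl2, KCl, NaCl, DTT, Triton; compound dosing: one concentration per compound; schedule: 5 min incubation before reading; benchmarks: neutral control DMSO, positive control TFP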
Vif inh = inhibitors of HIV Vif; 340,000 compounds, 0.35% hits; HEK293T cells, Vif self-association by quenched fluorescence, imaging, 24 h; inhibition, % at 7.49 µM; in the data active means inhibition above about 50%, passing the limit was not always enough
Ecoli rRNA inh = inhibits bacterial ribosomal RNA function over humanized ribosomes. E. coli WT GFP vs humanized-ribosome RFP mutants, fluorescence, 24 h; stronger effect = lower value; DMSO median 0, no signal -100. GFP signal change (wild-type ribosome), % (no concentration beside the values). 350,000 compounds, 1.6% hits. AID 720706;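 active means significant combined selectivity score with lowered wild-type GFP, culture density cut under 30%, mutant RFP and density less affected; inactive means any of these conditions unmet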
miR-122 sensor = inhibitors of miR-122 in Huh7 cells; Huh7 miR-122 Renilla luciferase sensor, 48 h; neutral wells = 0, positive control = 100; activation (reporter increase), % at 12.5 µM; 340,000 compounds, 0.3% hits; AID 602342;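 active means mean replicate activation score at least 90 and every replicate individually at or above 90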;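 further: higher luciferase means less miR-122 activity so hits act as miR-122 inhibitors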
HIV Env fusion = inhibitors of HIV Env-mediated cell fusion. HeLa-JRFL Env/CEM21 cell fusion, luciferase. inhibition, % at 12.3 µM. 360,000 compounds, 1.1% hits;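 active means mean replicate inhibition score of at least 50 and every replicate individually at or above 50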
FN deposition inh = fibronectin deposition inhibition | AID 743247 | 350,000 compounds, 0.086% hits | inhibition, % at 12.6 µM | AH1F fibroblasts, Alexa488-fibronectin deposition fluorescence, overnight;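 active means mean inhibition across replicates of 30% or more, regardless of how many single replicates reach that level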
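Test system: AH1F fibroblast monolayer depositing Alexa488-labelled fibronectin into matrix. Input: 10000 cells per well. Technique: fluorescence, ex 485 nm, em 525 nm. Buffer or medium: DMEM plus 2% serum, read in PBS. Timing: 1 h cell adhesion before compound, then overnight fibronectin incubation. Compound: single dose, pinned. Read-out basis: inhibition from reduced deposited-fibronectin fluorescence.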
Numbers stand for hits; 0 = inactive; ? = inconclusive; - = no result given; [ ] = remark or other dose. Shown are actives, neighbours in structure and some others; about 2.6% of the full set was active somewhere.

SMILES	S100A4 inh HTS	Vif inh	Ecoli rRNA inh	miR-122 sensor	HIV Env fusion	FN deposition inh
CC1OC(CC(=O)O)CC2=C1C(=O)c1c(O)cccc1C2=O (stereo unspecified)	0	0	0	0	76.2	59.2
CCCCOc1nc(N2CCOCC2)nc(C)c1[N+](=O)[O-]	0	0	0	-	0	0
CCNC(=O)C[C@H]1CC[C@@H]2[C@@H](COc3ccc(NC(=O)c4cscn4)cc3C(=O)N2C)O1	0	-	0	0	0	0
Cc1cc2nc3ccc(N(C)C)cc3nc2cc1N	178	0	-	0	0	0
O=C(N[C@@H]1CC[C@H](CC(=O)N2CCCCC2)O[C@@H]1CO)c1ccccn1	0	-	0	-	0	0
CNC[C@H]1OCCCC[C@@H](C)Oc2ccc(NC(=O)C3CCCCC3)cc2C(=O)N([C@@H](C)CO)C[C@@H]1C	96.9	-	0	0	0	-
CCCCCCCCN1C(=O)[C@H](CC(=O)NCc2ccc(OC)c(OC)c2)C[C@@]2(C(=O)OC)CCCCC=C12	0	-	-	-	118	0
O=C(CCl)Nc1cccc(Oc2ccccc2)c1	0	0	-25.6	0	0	0
O=C(c1ccc(F)cc1)N1CCCCN2[C@H](CO)[C@H](c3ccc(-c4ccc(F)cc4)cc3)[C@@H]2C1	-	-	-	0	-	-
COc1ccc(C2C(C#N)=C(C)NC3=C2C(=O)c2ccccc23)cc1 (stereo unspecified)	0	0	0	0	0	-
CC1CN(c2ncc(/C=N/NC(=O)c3ccccc3O)s2)CC(C)O1 (stereo unspecified)	0	0	-30.6	0	0	0
COc1cccc(S(=O)(=O)N2CCC3(CC2)CN[C@H](CO)c2[nH]c4cc(OC)ccc4c23)c1	-	-	0	-	-	-
CCc1ccc(CN(C)CC(=O)Nc2ccccc2[N+](=O)[O-])cc1	-	0	-	0	0	0
Cc1ccc(C(CC(=O)N2CCCC2)c2ccccc2)c(O)c1 (stereo unspecified)	0	0	-26.4	0	0	0
C[C@@H]1CCCCO[C@@H](CN(C)Cc2ccc(C(F)(F)F)cc2)[C@H](C)CN([C@H](C)CO)C(=O)c2cc(NS(=O)(=O)c3ccc(Cl)cc3)ccc2O1	0	-	0	0	61[16.7 µM]	0
COc1cccc(CN2CCC2(C)C(=O)Nc2cccc(Oc3ccccc3)c2)c1OC (stereo unspecified)	0	0	0	0	85.9	0
COC(=O)[C@@]1(Cc2ccccc2)[C@H]2C(=O)N(C)C(=O)[C@H]2[C@H]2CN=C(SCc3ccc(C#N)cc3)N21	0	0	-21.3	0	0	0
CNC[C@H]1Oc2c(NC(=O)NC(C)C)cccc2C(=O)N(C)C[C@H]1C	-	-	0	-	-	0
C[C@@H]1CN([C@@H](C)CO)C(=O)c2cc(NC(=O)c3ccncc3)ccc2O[C@@H]1CN(C)S(=O)(=O)c1ccc(Cl)cc1	0	-	0	0	-	0
CC(C)NC(=O)Nc1ccc2c(c1)C(=O)N([C@@H](C)CO)C[C@@H](C)[C@@H](CN(C)S(=O)(=O)c1cccs1)OCCCC[C@H](C)O2	0	-	0	0	0	0
CCOc1ccc(Cl)cc1S(=O)(=O)n1cnc2cc(C)c(C)cc21	-	0	-	183	0	0
CS(=O)(=O)Nc1ccc2c(c1)[C@@H]1C[C@@H](CC(=O)NCc3ccccn3)O[C@H](CO)[C@@H]1O2	0	-	0	0	0	-
O=C(CNc1ccc(F)cc1)c1ccccc1	0	0	0	-	106	0
COc1cc2c(cc1OC)CN(C1CCCN(Cc3cc(Cl)ccc3O)C1)CC2 (stereo unspecified)	0	0	-28	0	0	0
CCOC(=O)Cn1c(S(=O)(=O)Cc2ccccc2)nc2ccccc21	0	0	0	-	?	0
SMILES	S100A4 inh HTS	Vif inh	Ecoli rRNA inh	miR-122 sensor	HIV Env fusion	FN deposition inh
CCN(CC)CCOC(=O)C(Cc1ccco1)Cc1cccc2ccccc12 (stereo unspecified)	0	0	-34	0	0	0
COc1ccc2c3c([nH]c2c1)[C@@H](CO)N(C(=O)Nc1ccccc1F)CC31CCN(C(=O)c2ccccc2F)CC1	-	-	0	-	-	-
Cc1ccc2ccc(S(=O)(=O)NCc3ccco3)cc2c1	0	0	0	0	0	0
CCC(=O)NC(=S)Nc1cccc(Cl)c1N1CCCCC1	-	0	-	0	73.3	0
C[C@@H]1CN([C@@H](C)CO)C(=O)c2cc(NS(=O)(=O)c3ccc(Cl)cc3)ccc2O[C@@H](C)CCCCO[C@@H]1CN(C)Cc1ccc(C(F)(F)F)cc1	0	-	0	0	0	0
C=CCn1c(CSc2nnc(-c3ccccc3)n2C)n[nH]c1=S	0	0	0	0	0	0
CCOc1ccc(NC(=O)CN(C)CC(=O)Nc2ccc(Br)cc2F)cc1OCC	0	0	-28	0	0	0

Screens (PubChem)
